Assay results as given in ChEMBL document CHEMBL1132588, “Synthesis, CoMFA analysis, and receptor docking of 3,5-diacyl-2, 4-dialkylpyridine derivatives as selective A3 adenosine receptor antagonists” (J Med Chem, 1999).

Tests used:
[1] = biological target: T1, Adenosine receptor A3 (Homo sapiens) (UniProt P0DMS8); assay: (§1) Displacement of specific [125 I]AB-MECA binding at human Adenosine A3 receptor expressed in HEK cells; format: cell-based; details: HEK293
T1 sequence (whole entry): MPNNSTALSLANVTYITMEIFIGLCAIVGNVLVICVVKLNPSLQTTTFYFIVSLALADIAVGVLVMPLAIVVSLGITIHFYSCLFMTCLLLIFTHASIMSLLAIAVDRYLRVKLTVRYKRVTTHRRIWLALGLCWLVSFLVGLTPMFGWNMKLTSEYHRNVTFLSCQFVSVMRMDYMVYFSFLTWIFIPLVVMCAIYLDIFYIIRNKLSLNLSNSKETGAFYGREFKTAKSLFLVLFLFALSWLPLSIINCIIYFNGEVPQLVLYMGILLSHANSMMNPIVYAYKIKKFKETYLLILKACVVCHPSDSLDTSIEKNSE

Adenosine receptor A1 = biological target: T2, Adenosine receptor A1 (Rattus norvegicus, UniProt P25099); assay: (§2) Displacement of specific [3H]-CGS- 21680R-PIA binding to Adenosine A1 receptor in rat brain membranes.; format: cell membranes; details: in the assay text read “[3H]R-PIA” for “[3H]-CGS- 21680R-PIA”
T2 sequence (P25099 whole entry): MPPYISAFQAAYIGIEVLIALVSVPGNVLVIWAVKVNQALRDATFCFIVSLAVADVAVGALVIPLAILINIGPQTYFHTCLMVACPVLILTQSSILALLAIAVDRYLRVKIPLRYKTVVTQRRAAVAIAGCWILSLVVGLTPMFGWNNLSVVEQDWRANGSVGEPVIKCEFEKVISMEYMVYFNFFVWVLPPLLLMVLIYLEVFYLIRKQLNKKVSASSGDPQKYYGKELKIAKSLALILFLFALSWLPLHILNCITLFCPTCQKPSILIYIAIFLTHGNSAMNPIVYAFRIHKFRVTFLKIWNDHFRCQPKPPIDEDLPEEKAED
Method in brief: (§3)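 A1 binding used [3H]R-PIA on rat cerebral cortex membranes. Adenosine deaminase (3 units/mL) was included in membrane preparation, in a 30 min preincubation at 30 °C, and throughout radioligand incubation. Competitors were DMSO stocks diluted in buffer, with DMSO never above 2%.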

Rattus norvegicus [2] = species: Rattus norvegicus; assay: Ratio of binding affinities for rat A1 receptor against human A3 receptor, [Ki(rA1) / Ki (hA3)].
Method in brief: (§4)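 Ratio of Ki values from binding assays. For A3, [125I]AB-MECA (final 0.3 nM) bound membranes of HEK-293 cells expressing human A3 (clone HS-21a) or CHO cells expressing rat A3, in Tris/Mg2+/EDTA buffer at pH 8.0. For rat A1, [3H]R-PIA bound cerebral cortex membranes, with adenosine deaminase (3 units/mL) present, including a 30 min preincubation at 30 °C.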

Rattus norvegicus [3] = species: Rattus norvegicus; assay: Ratio of the binding affinities against rat A3 receptor / human A3 receptor, Ki(rA1) / Ki (hA3).; method in brief: as §4
Rattus norvegicus [4] = species: Rattus norvegicus; assay: Ratio of the binding affinities against rat A3 receptor / rat A3 receptor, Ki(rA1) / Ki (rA3).; method in brief: as §4
Adenosine receptor A2a = Adenosine receptor A2a (Rattus norvegicus, UniProt P30543); assay: Inhibition of [3H]-CGS- 21680 binding to Adenosine A2A receptor in rat striatal membranes.; format: cell membranes, Membrane
Adenosine receptor A2a, sequence (P30543 whole entry): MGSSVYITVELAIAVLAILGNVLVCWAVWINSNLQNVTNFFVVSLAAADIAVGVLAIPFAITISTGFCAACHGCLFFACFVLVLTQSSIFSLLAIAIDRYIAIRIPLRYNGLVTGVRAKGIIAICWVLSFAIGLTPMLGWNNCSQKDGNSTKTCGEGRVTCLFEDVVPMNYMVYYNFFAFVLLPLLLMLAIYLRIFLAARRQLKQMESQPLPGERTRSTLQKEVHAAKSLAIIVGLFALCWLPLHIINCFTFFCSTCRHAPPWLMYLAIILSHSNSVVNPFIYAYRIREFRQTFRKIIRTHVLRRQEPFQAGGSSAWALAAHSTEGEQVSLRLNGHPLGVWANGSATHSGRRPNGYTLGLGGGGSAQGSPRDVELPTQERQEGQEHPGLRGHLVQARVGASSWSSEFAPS

Adenosine receptor A3 = biological target: T3, Adenosine receptor A3 (Homo sapiens, UniProt P0DMS8); assay: as §1; format: cell-based, HEK293
T3 sequence (P0DMS8 whole entry): T1 sequence (whole entry)
Method in brief: (§5)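 Membranes from HEK-293 cells stably expressing human A3 receptor (clone HS-21a), or from CHO cells stably expressing rat A3 receptor (rat: n = 3-5), in 50 mM Tris, 10 mM Mg2+, 1 mM EDTA, pH 8.0. Membranes at 0.3 mg protein/mL with [125I]AB-MECA at 0.3 nM final. Nonspecific binding defined with R-PIA. Competitors were dissolved in DMSO (≤2% final) and tested at ≥5 concentrations spanning 3 log units. Bound ligand was separated by GF/B filtration with three buffer rinses; Ki was derived.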

[5] = biological target: Adenosine receptor A2a (Rattus norvegicus) (UniProt P30543); assay: Displacement of specific [3H]-CGS- 21680 binding to Adenosine A2A receptor in rat striatal membranes; format: cell membranes; parameters: concentration or dose not given beside the values; details: Membrane, concentration not given here
Adenosine receptor A2a (Rattus norvegicus), sequence (P30543 whole entry): as above
Method in brief: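 Rat striatal membranes labelled with [3H]CGS 21680 for A2A binding. Adenosine deaminase (3 units/mL) was present during membrane preparation, during a 30 min preincubation at 30 °C, and during radioligand incubation. Competitors were dissolved in DMSO and diluted in buffer (DMSO ≤2%).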

[6] = biological target: T4, Adenosine receptor A1 (Rattus norvegicus) (UniProt P25099); assay: as §2; format: cell membranes; details: concentration not given here; method in brief: as §3
T4 sequence (whole entry): T2 sequence (P25099 whole entry)

[7] = biological target: T1, Adenosine receptor A3 (Homo sapiens); assay: as §1; format: cell-based; details: HEK293; concentration not given here; method in brief: as §5

SMILES | pKi [1] | Ki (Adenosine receptor A1) | Ki (Adenosine receptor A2a) | Ki (Adenosine receptor A3) | also measured
CCOC(=O)c1c(C2CCCC2)nc(CC)c(C(=O)SCC)c1CC | 5.47 | – | – | – | –
CCOC(=O)c1c(-c2ccccc2)nc(C)c(C(=O)SCC)c1CC | 7.37 | – | – | – | –
CCSC(=O)c1c(C)nc(-c2ccccc2)c(C(=O)OCc2ccccc2)c1CC | 5.58 | – | – | – | –
CCOC(=O)c1c(-c2ccccc2)nc(CC)c(C(=O)SCC)c1CC | 7.67 | 0.041 µM | – | – | Ratio (Rattus norvegicus [2]): > 3000; Ratio (Rattus norvegicus [3]): 21; Ratio (Rattus norvegicus [4]): > 100
CCCc1c(C(=O)SCC)c(C)nc(-c2ccccc2)c1C(=O)OCC | 6.71 | – | – | – | –
CCOC(=O)c1c(-c2ccccc2)nc(CC)c(C(=O)O)c1CC | 5.89 | – | – | – | –
CCOC(=O)c1c(-c2ccccc2)nc(CC)c(C(=O)SCC)c1CCN1C(=O)c2ccccc2C1=O | 6.61 | 0.49 µM | 1.14 µM | 0.243 µM | Ratio (Rattus norvegicus [2]): 2
CCOC(=O)c1c(C)nc(-c2ccccc2)c(C(=O)OCC)c1CC | 6.75 | – | – | – | –
CCCCc1nc(-c2ccccc2)c(C(=O)OCC)c(CC)c1C(=O)SCC | 7.46 | – | – | – | –
CCOC(=O)c1c(C)nc(C2CCC2)c(C(=O)OCc2ccccc2)c1C#Cc1ccccc1 | 5.62 | – | – | – | –
CCCOC(=O)c1c(-c2ccccc2)nc(CCOCc2ccccc2)c(C(=O)SCC)c1CCC | 6.96 | 16 µM | – | 0.109 µM | –
CCOC(=O)c1c(CC)nc(-c2ccccc2)c(C(=O)OCC)c1C | 6.92 | – | – | – | –
CCCc1c2c(nc(-c3ccccc3)c1C(=O)OCC)CCSC2=O | – | 25.1 µM | 43.6 µM | – | –
CCOC(=O)c1c(-c2ccccc2)nc(C)c(C(=O)SCCOC)c1CC | 6.78 | – | – | – | –

Continued, in another order:

pKi [1] | Ki (Adenosine receptor A1) | Ki (Adenosine receptor A2a) | Ki (Adenosine receptor A3) | SMILES | also measured
7.29 | 10.8 µM | 5.59 µM | 0.0511 µM | CCCOC(=O)c1c(-c2ccccc2)nc(CC)c(C(=O)SCCO)c1CCC | Ratio (Rattus norvegicus [2]): 210
7.54 | 8.2 µM | 28.1 µM | 0.0289 µM | CCCOC(=O)c1c(-c2cccc(F)c2)nc(CC)c(C(=O)SCC)c1CCC | Ratio (Rattus norvegicus [2]): 280
6.91 | 9.8 µM | – | 0.124 µM | CCCOC(=O)c1c(-c2ccccc2)nc(CC)c(C(=O)SCC)c1CCSC(C)=O | inhibition [5]: 28%; Ratio (Rattus norvegicus [2]): 79
6.73 | – | – | – | CCSC(=O)c1c(CC)nc(-c2ccccc2)c(C(=O)OCCO)c1CC | –
6.77 | – | – | – | CCCOC(=O)c1c(-c2ccccc2)nc(CC)c(C(=O)SCC)c1CCCO | –
– | – | – | 0.517 µM | CCCOC(=O)c1c(-c2ccccc2)nc(CC)c(C(=O)SCCOC2CCCCO2)c1CCC (centres undefined) | inhibition [6]: 18%; inhibition [5]: < 10%
7.26 | 8.22 µM | 24.8 µM | 0.0551 µM | CCCOC(=O)c1c(-c2ccccc2)nc(CC)c(C(=O)SCCF)c1CCC | Ratio (Rattus norvegicus [2]): 150
7.72 | 15.6 µM | 2.05 µM | 0.0189 µM | CCCOC(=O)c1c(-c2ccccc2)nc(CC)c(C(=O)SCC)c1CCC | Ratio (Rattus norvegicus [3]): 6; Ratio (Rattus norvegicus [4]): 140
6.35 | 5.68 µM | 14 µM | 0.446 µM | CCCc1c(C(=O)SCC)c(CC)nc(-c2ccccc2)c1C(=O)OCC(F)(F)C(F)(F)F | Ratio (Rattus norvegicus [2]): 13
– | 5.94 µM | 29.1 µM | – | CCCOC(=O)c1c(-c2ccccc2)nc(CCO)c(C(=O)SCC)c1CCC | inhibition [7]: 16%
